A selection: hits, their analogues and other compounds. The true share with any hit is near 3.4%.
AHR activator: activators of human aryl hydrocarbon receptor; P35869; AHR-responsive luciferase reporter cells, luminescence; activation, % at 5 µM; 2.5% of 320,000 active; in the data active = activation above about 47%;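 note: 0% = vehicle wells and 100% = reference agonist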
Target sequence (P35869 whole entry, looked up): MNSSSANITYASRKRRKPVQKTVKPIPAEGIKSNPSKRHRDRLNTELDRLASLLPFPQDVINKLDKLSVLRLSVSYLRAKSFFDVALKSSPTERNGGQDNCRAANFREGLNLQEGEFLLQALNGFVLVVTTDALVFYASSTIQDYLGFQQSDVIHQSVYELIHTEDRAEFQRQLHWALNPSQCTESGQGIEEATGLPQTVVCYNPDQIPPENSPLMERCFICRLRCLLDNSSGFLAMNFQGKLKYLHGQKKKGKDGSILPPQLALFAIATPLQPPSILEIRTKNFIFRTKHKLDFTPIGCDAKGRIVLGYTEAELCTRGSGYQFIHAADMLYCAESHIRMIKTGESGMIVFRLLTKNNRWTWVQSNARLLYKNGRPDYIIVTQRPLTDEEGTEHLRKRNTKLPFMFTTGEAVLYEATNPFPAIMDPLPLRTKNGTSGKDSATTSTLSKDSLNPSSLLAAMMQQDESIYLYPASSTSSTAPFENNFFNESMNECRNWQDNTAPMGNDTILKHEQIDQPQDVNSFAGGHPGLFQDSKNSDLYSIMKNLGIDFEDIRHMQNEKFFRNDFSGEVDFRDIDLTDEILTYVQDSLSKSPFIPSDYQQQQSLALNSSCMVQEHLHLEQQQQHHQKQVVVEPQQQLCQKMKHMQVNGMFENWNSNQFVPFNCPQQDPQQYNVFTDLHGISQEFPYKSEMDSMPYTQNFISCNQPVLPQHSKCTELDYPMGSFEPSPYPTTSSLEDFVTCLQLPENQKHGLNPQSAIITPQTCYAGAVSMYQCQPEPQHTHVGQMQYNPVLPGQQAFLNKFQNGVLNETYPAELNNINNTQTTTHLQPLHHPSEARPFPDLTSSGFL
UCH37 inh: human UCH37 deubiquitinating enzyme inhibition | inhibition, % (concentration not given with the values) | purified proteasome/UCH37, Ub-AMC cleavage fluorescence | AID 588478 | 0.33% of 330,000 active;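 active = mean inhibition over replicate wells above about 20%, limit read from the data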;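 note: 0% = compound-free wells with enzyme and 100% = wells lacking proteasome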
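Material: Human UCH37 enzyme supplied as purified proteasome complex | Schedule: 30 min preincubation with enzyme, 25 min cleavage at room temperature | Detection: AMC fluorescence 355/460 nm | Measure: % inhibition of Ub-AMC cleavage fluorescence | Controls: Wells without proteasome as full block, compound-free enzyme plus substrate as uninhibited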
Arr AP2 block: inhibitors of human beta-arrestin and AP2 interaction; FITC-arrestin peptide / GST-AP2 beads, flow cytometry; AP2 beta2 appendage carries R879A mutation; inhibition, % at 10 µM; 0.31% of 340,000 active; AID 504490;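 active = inhibition above a set limit, near 3 SD of compounds lacking own fluorescence, cut at about 54% in these data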;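 note: plate controls were DMSO wells for no effect and 5 µM unlabelled arrestin peptide for full effect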
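Measured by: flow cytometry, FL1 (488/535 nm); Material: AP2 appendage R879A on GSH beads; Evaluation: percent response; Timing: pre-incubation 12 min, peptide binding 1 h, room temperature; Also added: 50 nM FITC-arrestin peptide; Medium: PBS with 0.05% Tween 20 and 0.1% BSA.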
APOBEC3G inh: blocks human APOBEC3G single-stranded DNA deamination. inhibition, % at 20 µM. AID 493012. Q9HC16. recombinant A3G, ssDNA deamination FAM/TAMRA fluorescence. 0.28% of 330,000 active;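 active = inhibition of at least 40% at 20 µM, with no more than 30% in the related APOBEC3A deaminase screen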;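 note: plate controls were DMSO wells with A3G for no effect and wells lacking A3G enzyme for full effect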
APOBEC3A inh: human APOBEC3A DNA deaminase inhibition | AID 493011 | recombinant A3A, FAM/TAMRA ssDNA deamination fluorescence | inhibition, % at 20 µM | P31941 | 0.41% of 330,000 active;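 active = at least 40% inhibition at 20 µM here, with at most 30% in a related deaminase screen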;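 note: plate controls were A3A with DMSO for no effect and wells lacking A3A enzyme for full effect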
PolyA inh: yeast polyadenylation inhibition; S. cerevisiae SKY197-pL101 polyadenylation reporter, beta-gal luminescence; efflux-impaired pdr1/pdr3 knockout yeast; score 100 = 6 SD above DMSO; 0.02% of 300,000 active; activity score, % at 12 µM;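 active = lowest replicate activity score at least 50, where 100 means six control SD above control mean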;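 note: yeast exposed to compound for 9 h at 30 °C; higher score means more reporter readthrough which indicates perturbed polyadenylation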
AHR act confirm: confirmation of human aryl hydrocarbon receptor activators; shares compounds with AHR activator; human cells, AHR-responsive luciferase reporter, luminescence; activation, % at 9 µM; 87% of 2,300 active; AID 2845; in the data active = activation above about 49%;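 note: HepG2 hepatoma cells carrying a DRE-driven firefly luciferase reporter; 0% = vehicle wells and 100% = reference agonist wells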
PXR act counter: activates human PXR in AHR activator counter-screen. activation, % at 11.6 µM. shares compounds with AHR activator. 88% of 2,300 active. AID 434939. cell-based PXR reporter, luciferase luminescence; in the data active = activation above about 11%;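 note: human hepatoma DPX-2 cells expressing full-length human PXR; 0% = DMSO and 100% = reference agonist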
* marks the source's active call; other numbers are inactive results; nt = not tested or not shown.

SMILES | AHR activator | UCH37 inh | Arr AP2 block | APOBEC3G inh | APOBEC3A inh | PolyA inh | AHR act confirm | PXR act counter
Cc1[nH]c2ccccc2c1C(=O)CSc1ccccc1 | 101* | 4 | 2 | -5 | 1 | -24 | 93* | 72*
CC(=O)c1ccc(S(=O)(=O)Nc2ccc(N3CCOCC3)cc2)cc1 | -4 | 1 | 13 | -1 | -4 | 11 | nt | nt
CC(=NNc1nc(N)cc(Cl)n1)c1cccc(N)c1 | nt | 5 | nt | nt | nt | nt | nt | nt
O=C(N/N=C/c1cccc(O)c1)c1ccc(COc2ccc3c(c2)CCC3)o1 | 118* | nt | 1 | 8 | 2 | 7 | 64* | 19*
O=C1NC(c2ccc(Cl)cc2)Nc2ccccc21 (stereo not drawn) | 80* | -24 | 17 | -8 | 0 | -5 | 115* | 25*
FC(F)(F)c1cnc(N/N=C/c2ccncc2)c(Cl)c1 | 93* | nt | 10 | 0 | 5 | 3 | 75* | 18*
CCOC(=O)c1c(N=CC2=C(O)CCCC2=O)sc(C)c1C | nt | 2 | nt | nt | nt | nt | nt | nt
CCOc1ccc(-c2c(C(=O)NN=Cc3ccc(Cl)cc3)nnn2-c2nonc2N)cc1 | nt | 4 | nt | nt | nt | nt | nt | nt
CC(=O)C(=NNc1ccccc1)Oc1ccc(Br)cc1 | nt | 4 | nt | nt | nt | nt | nt | nt
Fc1ccc(/C=N/NC(=S)Nc2cccnc2)cc1 | 105* | nt | -5 | -3 | -2 | -7 | 53* | 19*
CSc1nsc(N/N=C/c2ccc3c(c2)OCO3)c1C#N | 117* | nt | -8 | -10 | -7 | -9 | 81* | 27*
O=C(CSc1nc2ncc(Br)cc2[nH]1)c1cccc([N+](=O)[O-])c1 | 92* | 4 | 0 | -4 | 0 | 3 | 67* | 98*
O=C(Nc1nc2ccccc2s1)c1ccc(Cl)s1 | 82* | -14 | 22 | -2 | 2 | 2 | 50* | 12*
COc1cccc(C=NNc2nc3ccccc3[nH]2)c1O | nt | 5 | nt | nt | nt | nt | nt | nt
CC(C)(C)C=NNC(=O)C1CC1 | nt | 5 | nt | nt | nt | nt | nt | nt
CC(=NNc1c(F)c(F)c(Br)c(F)c1F)c1ccncc1 | nt | 7 | nt | nt | nt | nt | nt | nt
CCc1ccccc1NC(=O)Nc1ccc2c(c1)OCO2 | 87* | 1 | 4 | 1 | -2 | -10 | 92* | 86*
Cc1ccc(-c2cc(C(=O)NN=Cc3c(C)nn(C)c3C)c3ccccc3n2)c(C)c1 | nt | 0 | nt | nt | nt | nt | nt | nt
Nc1cccc(Nc2ncnc3ccccc23)c1 | 152* | 2 | 8 | -8 | -6 | -7 | 65* | nt
Clc1ccc(-c2cn3cc(Cl)ccc3n2)cc1 | 87* | -9 | 6 | -7 | -3 | -24 | 124* | 19*
CCOc1cc(C=NNC(N)=O)cc(Br)c1OCC(=O)Nc1cccc2ccccc12 | nt | 0 | nt | nt | nt | nt | nt | nt
Cc1cc(C)c2c(c1)C(=NN=c1sc3ccccc3n1C)C(=O)N2 | nt | 7 | nt | nt | nt | nt | nt | nt
S=c1[nH]nc(-c2ccccc2Cl)n1N=C/C=C/c1ccco1 | nt | 14 | nt | nt | nt | nt | nt | nt
CN(C)c1cc(-c2ccc(C#N)cc2)oc(=O)c1Cl | -5 | -28 | -3 | -1 | 1 | 6 | nt | nt
CSc1nc(N)c2c3c(sc2n1)COC(C(C)C)C3 (stereo not drawn) | 97* | -1 | 2 | -5 | -1 | -14 | 109* | 18*
SMILES | AHR activator | UCH37 inh | Arr AP2 block | APOBEC3G inh | APOBEC3A inh | PolyA inh | AHR act confirm | PXR act counter
NC(=S)N/N=C/c1ccc(-c2ccccc2)o1 | 93* | nt | -5 | -17 | -6 | -9 | 32 | 21*
Cc1cc(C(=O)NN=Cc2sc(N3CCOCC3)nc2-c2ccccc2)c(C)o1 | nt | -67 | nt | nt | nt | nt | nt | nt
c1ccc(CCNc2ncnc3scc(C4COc5ccccc5O4)c23)cc1 (stereo not drawn) | 99* | 0 | -3 | -6 | -1 | 1 | 100* | 23*
Clc1ccc(-c2cn3ccccc3n2)cc1 | 26 | -22 | 24 | 3 | -6 | -22 | nt | nt
COc1cc(C(=O)Nc2ccccc2N2CCOCC2)ccc1OCC(=O)N1CCOCC1 | -1 | -1 | 31 | -4 | 6 | 9 | nt | nt
O=C(NCCCn1ccnc1)c1noc2c1CCc1ccccc1-2 | 29 | 10 | 0 | -4 | -2 | -8 | nt | nt
O=C(/C=C/Nc1ccc(F)cc1F)c1cccs1 | 86* | 1 | -6 | -6 | -2 | 3 | 108* | 86*
COC(=O)c1ccc(COc2ccc(C=NN3CCN(C)CC3)cc2)cc1 | nt | 0 | nt | nt | nt | nt | nt | nt
Cn1c(=O)c2nnn(/N=C(\c3ccccc3)C3CC3)c2n(C)c1=O | 4 | nt | 0 | -4 | -2 | 0 | nt | nt
O=C(CCNc1cccc(Cl)c1)c1cccs1 | 8 | 4 | 8 | -3 | -4 | -1 | nt | nt
O=C(NC1CC1)C1=C[C@H](c2ccc(C(F)(F)F)cc2)C[C@H](OCCCCO)O1 | 100* | nt | -3 | 6 | 6 | -6 | 46 | 14*
Cc1[nH]c2ccccc2c1SCc1ccccc1 | 128* | nt | 20 | -9 | -5 | 0 | 103* | 38*
Cc1nnc(SCC(=O)Nc2ccc3c(c2)OCCO3)n1N | 2 | -2 | -6 | -2 | 7 | 15 | nt | nt
FC(F)(F)c1ccc(Cl)c(NC(=S)N/N=C/c2ccccc2C(F)(F)F)c1 | 105* | nt | 20 | -5 | -1 | 5 | 55* | 74*
CC(=O)N(/N=C1\Sc2ccccc2C1=O)c1ccc(C)cc1C | 38 | nt | 22 | -2 | 4 | -4 | nt | nt
O=C(CSc1nnc(-c2ccc(Cl)cc2)n1-c1ccc(Cl)cc1)NN=Cc1ccco1 | nt | 2 | nt | nt | nt | nt | nt | nt
Cc1cc(N/N=C/c2ccccc2O)nc(-c2ccccc2O)n1 | 119* | nt | -7 | -5 | -4 | -35 | 40 | 9
Cc1ccc(/C=C2\SC(=S)N(NS(=O)(=O)c3ccc(C)cc3)C2=O)cc1 | -2 | 11 | -15 | -3 | -2 | -20 | nt | nt
S=C(NNc1ccc2ccccc2c1)NC1CCCCC1 | 108* | -2 | 26 | -10 | -5 | -5 | 90* | 99*
COc1nc(Oc2ccc(C=NO)cc2)nc(N(C)C)n1 | nt | 0 | nt | nt | nt | nt | nt | nt
O=C(CSCc1cccc(Br)c1)NN=Cc1ccc2c(c1)OCO2 | nt | 3 | nt | nt | nt | nt | nt | nt
Cc1ccccc1N(C(=O)Cc1c[nH]c2ccccc12)C(C(=O)NC1CCCCC1)c1ccco1 (stereo not drawn) | 4 | 1 | -11 | -3 | -5 | 5 | nt | nt
COc1ccc(/C=C2\SC(=N)N(c3nccs3)C2=O)cc1OC | 85* | 9 | -5 | 1 | 1 | 4 | 53* | 17*
Cc1ccsc1C1CC(=O)Nc2ccccc2S1 (stereo not drawn) | 88* | 8 | 4 | 0 | 5 | 0 | 112* | 39*
C=CCCC(=O)Nc1nc(C)c(-c2csc(Nc3ccc(Cl)cc3Cl)n2)s1 | 102* | -4 | -3 | -7 | -4 | 6 | 73* | 25*
